Source: PubChem BioAssay
H69AR inhibit: blocks growth of human H69AR lung tumor cells | H69AR lung tumor viability, ATP luminescence, 72 h; stronger effect = lower value | 85,000 tested, 6% active | viability, % at 10 µM;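 active means viability at or below 40%; inactive means viability above 40%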;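 further: multidrug resistant small cell line overexpressing MRP-1 efflux transporter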
HUVEC prolif 384: blocks proliferation of human endothelial cells | 86,000 tested, 1.1% active | HUVEC proliferation, CellTiter-Glo luminescence, 72 h; stronger effect = lower value | AID 648 | viability, % at 10 µM (by protocol);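 active means viability at or below 30%; inactive means viability above 30%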
Lung fibro prol: blocks proliferation of human lung fibroblasts; 85,000 tested, 1.1% active; LL 47 human lung fibroblast viability, ATP luminescence; stronger effect = lower value; viability, % at 10 µM;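 active means viability at or below 50% in the single dose screen; inactive means viability above 50%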;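 further: compound exposure lasted 72 h before the ATP readout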
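Benchmarks: Cell-only wells, no compound | Test system: LL 47 human lung fibroblasts, passage 12 or lower | Input: 1,150 cells/well | Measured by: CellTiter-Glo luminescence measuring cellular ATP | Medium: IMEM, 15% FBS supplement | Schedule: Overnight attachment after seeding, then 72 h compound exposure at 37 °C | Doses: Compound addition at 0.1% DMSO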
HCT116 bCat-KO: beta-catenin-lacking colon tumor cell growth suppression; HCT116 beta-catenin knockout viability, CellTiter-Glo, 60 h; stronger effect = lower value; viability, % at 10 µM; 140,000 tested, 1.5% active; AID 818;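 active means viability at or under a set limit, the compound median less 4 SD, cut at about 6% in these data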
HCT116 PTEN-null: growth suppressors of cells with PTEN tumor suppressor deletion; viability, % at 10 µM; 140,000 tested, 1.2% active; HCT116 PTEN-null viability, CellTiter-Glo, 60 h; stronger effect = lower value;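 active means viability at or below a set limit, 4 SD under the median of all tested compounds, cut at about 3.7% in these data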;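 further: PTEN knockout HCT116 line with beta catenin targeted HCT116 as companion control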
Each line names hits and unclear results; the compound was inactive in the other large screens. The full list was thinned out, with hits kept by preference.

COCCNC(=O)CSc1nc2ccc(N3CCOCC3)cc2c(=O)n1CCc1ccccc1	none
COc1cc(OC)cc(-c2nc3ccccc3c(=O)n2OC(=O)c2ccc(C)c(C)c2)c1	none (no result: H69AR inhibit, HUVEC prolif 384, Lung fibro prol)
COc1ccc2nc3ccccc3nc2c1NC(=O)c1ccc(Cl)cc1Cl	none (no result: H69AR inhibit, HUVEC prolif 384, Lung fibro prol)
O=C(CN1C(=O)CCC1=O)Nc1ccc(Br)cc1	H69AR inhibit 40
Cc1cc(C(=O)CSc2n[nH]c(N)n2)c(C)n1-c1ccc2c(c1)OCO2	none (no result: H69AR inhibit, HUVEC prolif 384, Lung fibro prol)
N#C/C(=C\c1ccc(-c2cccc(Cl)c2)o1)C(=O)Nc1cccc2cccnc12	H69AR inhibit 15
Cc1ccc(Cn2c(=N)n(CC(O)COc3ccccc3)c3ccccc32)cc1 (stereo unspecified)	H69AR inhibit -0.1, HUVEC prolif 384 2.7, Lung fibro prol 22, HCT116 bCat-KO 0.5, HCT116 PTEN-null 0.5
COCCn1c(N)c(C(=O)Nc2sc3c(c2C(=O)OC)CCCC3)c2nc3ccccc3nc21	HCT116 bCat-KO 4.0
Cc1cc(SCC(=O)c2cccs2)n2nc(C)c(-c3ccc(Cl)cc3)c2n1	none (no result: H69AR inhibit, HUVEC prolif 384, Lung fibro prol)
CN1CCN(C(=O)CSc2nc(-c3cccs3)cc(-c3cccs3)c2C#N)CC1	H69AR inhibit 5.4, HUVEC prolif 384 2.0, HCT116 bCat-KO 3.1
Cc1ccccc1OCc1nnc(SCC(=O)Nc2ccc3c(c2)oc2ccccc23)n1C	H69AR inhibit 21
CC(=O)c1ccc(NC(=O)C(C)OC(=O)c2ccc(NS(=O)(=O)c3ccc(F)c(F)c3)cc2)cc1 (stereo unspecified)	none (no result: H69AR inhibit, HUVEC prolif 384, Lung fibro prol)
O=C(CSc1nc(-c2ccccc2)c(-c2ccccc2)[nH]1)NCc1ccco1	none
c1ccc(COc2ccc(OCCCNC3CCCC3)cc2)cc1	H69AR inhibit 40
COc1ccc(-c2nn(-c3ccccc3)cc2/C=N/N2C(=O)CSC2=S)cc1	HUVEC prolif 384 4.0
CC(C)C(=O)NC(c1ccco1)c1ccc2cccnc2c1O (stereo unspecified)	H69AR inhibit 1.9, HUVEC prolif 384 2.1, Lung fibro prol 14, HCT116 bCat-KO 3.5, HCT116 PTEN-null 2.0
Cc1coc(NC(=O)CSc2nc(-c3ccncc3)cc(C(F)(F)F)c2C#N)n1	H69AR inhibit 38
C=CCn1c(SCC(N)=O)nnc1-c1ccccc1O	none
CCOc1ccc(-c2c[n+]3c(n2-c2ccccc2)CCCCC3)cc1	none (no result: H69AR inhibit, HUVEC prolif 384, Lung fibro prol)
C#CCn1cc(/C=N/Nc2nc3ccccc3[nH]2)c2ccccc21	none (no result: H69AR inhibit, HUVEC prolif 384, Lung fibro prol)
N#CC1=C(N)OC(c2ccccc2)=C(C#N)C1c1ccc2c(c1)OCO2 (stereo unspecified)	none
C=CCn1c(CNC(=O)c2ccco2)nnc1SCC(=O)N1c2ccccc2Sc2ccccc21	H69AR inhibit 34
NC1=NC2(CCCCC2)n2c(nc3ccccc32)N1	none
O=C(CCCOc1ccccc1)NC1CCCc2ccccc21 (stereo unspecified)	none (no result: H69AR inhibit, HUVEC prolif 384, Lung fibro prol)
O=C(Cc1ccc(Cl)cc1)NN1C(=O)c2ccccc2C1=O	none (no result: H69AR inhibit, HUVEC prolif 384, Lung fibro prol)
O=C(NC1CCCCC1)C(c1cccnc1)N(CCc1ccccc1)C(=O)Cc1cccs1 (stereo unspecified)	none (no result: H69AR inhibit, HUVEC prolif 384, Lung fibro prol)
N#Cc1c(N)oc(-c2ccco2)c1-c1ccco1	HCT116 bCat-KO 5.9
CC(=O)c1cnc(N(C)C)s1	none
COC(=O)c1cc(OC)c(OC)cc1NC(=O)c1ccccc1	H69AR inhibit 39
COc1ccc2c(c1)N(S(=O)(=O)c1ccccc1)CCC2=O	none (no result: H69AR inhibit, HUVEC prolif 384, Lung fibro prol)
O=c1c2ccccc2sc2ccc(Cl)cc12	none (no result: H69AR inhibit, HUVEC prolif 384, Lung fibro prol)
CC(C)(C)c1ccc(CS(=O)CC(O)CO)cc1 (stereo unspecified)	none (no result: H69AR inhibit, HUVEC prolif 384, Lung fibro prol)
CCOc1ccc(-c2nc(N)ncc2Oc2cccc(OC)c2)c(O)c1	H69AR inhibit 14
O=C(Nc1ccc(F)cc1)c1sc(Cl)nc1-c1ccccc1	none (no result: H69AR inhibit, HUVEC prolif 384, Lung fibro prol)
COc1ccc(C(NC(C)=O)c2ccc3cccnc3c2O)c(OC)c1 (stereo unspecified)	H69AR inhibit 0.9, HUVEC prolif 384 2.4, Lung fibro prol 15, HCT116 bCat-KO 3.7, HCT116 PTEN-null 2.5
Cc1c(-c2ccccc2)oc2c(C(=O)OCC(=O)Nc3ccc(F)cc3)cccc2c1=O	none (no result: H69AR inhibit, HUVEC prolif 384, Lung fibro prol)
Cc1ccc(OCCN2CCN(CC(O)Cn3c4ccccc4c4ccccc43)CC2)cc1 (stereo unspecified)	HCT116 bCat-KO 1.2, HCT116 PTEN-null 1.4 (no result: H69AR inhibit, HUVEC prolif 384, Lung fibro prol)
CCN1CC=C2C(C1)C(c1ccc(Cl)s1)C(C#N)=C(N)C2(C#N)C#N (stereo unspecified)	none
Cn1cc(C(=O)c2ccc(Cl)cc2Cl)cc1C(=O)N/N=C(\N)COc1cccc(C(F)(F)F)c1	H69AR inhibit 27, HCT116 bCat-KO 5.2
NC(=O)c1c(NC(=O)c2ccccc2)sc2c1CCc1ccccc1-2	H69AR inhibit 26
CSc1nc2ccccc2n1CC(=O)Nc1c(C)cccc1C	none
COCCCNC(=O)c1sc2ncnc(N3CCc4ccccc4C3)c2c1C	H69AR inhibit 28
CC(=O)c1ccc(N2Cc3ccccc3/C2=N\C(=O)Nc2ccc(Cl)cc2)cc1	none (no result: H69AR inhibit, HUVEC prolif 384, Lung fibro prol)
Cn1c(Cc2ccccc2)nnc1SCC(=O)c1cccs1	none
O=C(c1ccc(F)cc1)C(CCCCCC(CN1CCOCC1)C(=O)c1ccc(F)cc1)CN1CCOCC1 (stereo unspecified)	H69AR inhibit 23
COc1cc(C(=O)O/N=C2\C=CC(=O)C(C)=C2)cc(OC)c1OC	HCT116 bCat-KO 1.5, HCT116 PTEN-null 1.4 (no result: H69AR inhibit, HUVEC prolif 384, Lung fibro prol)
O=C(Nc1ccc2oc(=O)ccc2c1)c1cccnc1Cl	none
CCNc1ccc(Br)cc(C(=O)/C=C/c2c(Cl)cccc2Cl)c1=O	H69AR inhibit 2.0, HUVEC prolif 384 7.9, HCT116 bCat-KO 3.5, HCT116 PTEN-null 1.5
O=C(NCc1ccco1)c1cc2cc3ccc(Cl)cc3nc2o1	H69AR inhibit 9.5
Cc1nn(Cc2c(Cl)cccc2Cl)c(C)c1NC(=O)c1cn(-c2ccccc2)nc1-c1ccccc1	HCT116 bCat-KO 0.6, HCT116 PTEN-null 0.5 (no result: H69AR inhibit, HUVEC prolif 384, Lung fibro prol)
COc1ccc(-n2nnnc2SCC#CCO)cc1	H69AR inhibit 18
Cc1ccc(C(=O)N/C(=C\c2ccc(-c3ccc([N+](=O)[O-])cc3)o2)C(=O)NC2CCS(=O)(=O)C2)cc1 (stereo unspecified)	none (no result: H69AR inhibit, HUVEC prolif 384, Lung fibro prol)
O=C(COc1ccc(Cl)cc1Cl)NN=C1CCCCC1	none (no result: H69AR inhibit, HUVEC prolif 384, Lung fibro prol)
CCC(c1nnnn1CCc1ccccc1)N(Cc1ccco1)Cc1cc2cc(C)cc(C)c2[nH]c1=O (stereo unspecified)	H69AR inhibit 26
Cc1cccc2sc(N(CCCN(C)C)C(=O)CCc3ccccc3)nc12	HCT116 bCat-KO 1.6, HCT116 PTEN-null 1.9 (no result: H69AR inhibit, HUVEC prolif 384, Lung fibro prol)
Cc1ccccc1C(=O)c1c[nH]c(C(N)=O)c1	none (no result: H69AR inhibit, HUVEC prolif 384, Lung fibro prol)
CC1(C)Cc2c(sc3c2c(=N)n(Cc2ccco2)c(=O)n3CC(=O)Nc2ccc(Cl)cc2)CO1	Lung fibro prol 22 (no result: HCT116 bCat-KO, HCT116 PTEN-null)
Cc1c(C)c2ccc(OS(C)(=O)=O)c(C)c2oc1=O	none (no result: H69AR inhibit, HUVEC prolif 384, Lung fibro prol)
Cc1cccc(C(=O)N2CCN(c3ncnc4c3cnn4-c3ccccc3)CC2)c1	none
